Activity calls are given as the source filed them. The rule behind the calls is not given here.
Key:
[1] = Inhibition of human protein farnesyltransferase using dansyl peptide containing CAAX as substrate in presence of farnesyl pyrophosphate after 15 mins by fluorescence assay
[2] = system: ASPC1; test: Antiproliferative activity against human AsPC1 cells expressing K-Ras mutant after 2 days by trypan blue staining based assay; assay type: functional, cell-based
Method in brief: (§1)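 Cells (AsPC-1, K-Ras mutant; or BxPC-3) were seeded at 1.0 × 10^4 per well and grown 1 d at 37 °C. The disulfide prodrug form was then added, and cells were incubated 2 days. At 0, 1 and 2 days after addition, cells were detached and stained with 0.4% trypan blue. Unstained (living) cells were counted.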

[3] = system: ASPC1; test: Antiproliferative activity against human AsPC1 cells expressing K-Ras mutant at 10 uM after 1 day in presence of DTT by trypan blue staining based assay; assay type: functional, cell-based
[4] = species: Homo sapiens; test: Inhibition of human protein farnesyltransferase assessed as enzyme activity in presence of Zn2+ ions (reference value: 49%); parameters: scale not given: the % may be the effect or the level left
[5] = species: Homo sapiens; test: Inhibition of human protein farnesyltransferase assessed as enzyme activity in presence of Cu2+ ions (reference value: 49%); parameters: scale not given: the % may be the effect or the level left
[6] = species: Homo sapiens; test: Inhibition of human protein farnesyltransferase assessed as enzyme activity in presence of Fe2+ ions (reference value: 49%); parameters: scale not given: the % may be the effect or the level left
[7] = species: Homo sapiens; test: Inhibition of human protein farnesyltransferase assessed as enzyme activity in presence of Ni2+ ions (reference value: 49%); parameters: scale not given: the % may be the effect or the level left
[8] = species: Homo sapiens; test: Inhibition of human protein farnesyltransferase assessed as enzyme activity in presence of Co2+ ions (reference value: 49%); parameters: scale not given: the % may be the effect or the level left
[9] = species: Homo sapiens; test: Inhibition of human protein farnesyltransferase assessed as enzyme activity in presence of Ca2+ ions (reference value: 49%); parameters: scale not given: the % may be the effect or the level left
[10] = system: ASPC1; test: Antiproliferative activity against human AsPC1 cells expressing K-Ras mutant at 0.5 to 10 uM after 2 days by trypan blue staining based assay; assay type: functional, cell-based; method in brief: as §1
[11] = system: BXPC-3; test: Antiproliferative activity against human BxPC3 cells at 0.5 to 10 uM after 2 days by trypan blue staining based assay; assay type: functional, cell-based; method in brief: as §1

Row | IC50 [1] | Activity [4] | Activity [5] | Activity [6] | Activity [7] | Activity [8] | Activity [9] | Structure (SMILES) | Activity [2] | Activity [3] | Activity [10] | Activity [11]
1 | 2000 nM | – | – | – | – | – | – | CCCCCCCCCCCCOC(=O)Nc1cc(CNCCS)nc(CNCCS)c1 | Dose-dependent effect | Active | – | –
2 | – | 100% | 47% | 38% | 67% | 66% | 48% | SCCNCc1cc(-c2cccc3ccccc23)cc(CNCCS)n1 | – | – | – | –
3 | 900 nM | – | – | – | – | – | – | CC(C)=CCC/C(C)=C/CC/C(C)=C/COC(=O)Nc1cc(CNCCS)nc(CNCCS)c1 | – | Active | Active | Active

From ChEMBL document CHEMBL4052723, “A novel inhibitor of farnesyltransferase with a zinc site recognition moiety and a farnesyl group” (Bioorg Med Chem Lett, 2017)
